# NR2E3 ag-1: inhibitors of NR2E3-RetCOR corepressor binding, primary screen, NR2E3 agonist project, biochemical, TR-FRET, GST-NR2E3, biotin-RetCOR | 0.12% of 320,000 active | inhibition of corepressor binding, % at 4.78 µM | 1536-well | AID 2300, 2010 | Photoreceptor-specific nuclear receptor (Homo sapiens), Q9Y5X4;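 active = percent inhibition above the cutoff of mean plus 3 SD of all tested compounds, set per screening campaign, cut at about 20% in these data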;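 also: 0% = DMSO wells and 100% = biotin wells as full block of FRET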
# Target sequence (Q9Y5X4 whole entry, looked up): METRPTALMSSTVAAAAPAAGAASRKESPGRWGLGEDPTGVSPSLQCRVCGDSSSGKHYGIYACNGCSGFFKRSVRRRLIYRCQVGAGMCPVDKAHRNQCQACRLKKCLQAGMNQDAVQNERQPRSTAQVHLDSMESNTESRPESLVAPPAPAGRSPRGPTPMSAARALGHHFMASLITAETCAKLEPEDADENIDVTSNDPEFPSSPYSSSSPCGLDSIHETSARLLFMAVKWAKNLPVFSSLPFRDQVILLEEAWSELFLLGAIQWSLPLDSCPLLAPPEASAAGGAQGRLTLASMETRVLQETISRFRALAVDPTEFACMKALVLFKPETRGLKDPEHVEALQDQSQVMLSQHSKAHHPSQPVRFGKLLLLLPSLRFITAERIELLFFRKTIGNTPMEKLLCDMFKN
#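 Material – GST-tagged NR2E3 plus biotinylated RetCOR corepressor · Quantity – NR2E3 fusion 1.35 nM · Times – 5 h incubation at 4 °C · Medium – pH 7.5 Tris-based buffer · Technique – TR-FRET, Eu(K)-anti-GST donor, streptavidin-D2 acceptor, ex 340, em 617/671 nm · Benchmarks – high control biotin, low control 0.6% DMSO · Format – 1536-well plates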
# Jurkat NFkB inh: inhibitors of induced NF-kB luciferase reporter, primary screen, TCR NF-kB activation inhibitor project, cell-based, luminescence, uHTS; inhibition, % at 4 µM; AID 435003, 2010; Jurkat, PMA/ionomycin-induced NF-kB luciferase reporter; 0.53% of 330,000 active; in the data active = inhibition above about 50%
# NR2E3 ag-2: NR2E3 agonists in two-hybrid cells, primary screen, cell-based, luminescence, CHO-S, Gal4-NCOR/VP16-NR2E3. Photoreceptor-specific nuclear receptor (Homo sapiens), Q9Y5X4. luciferase. inhibition of corepressor binding, % at 3.98 µM. 0.35% of 360,000 active. AID 602229, 2012;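 active = inhibition above the mean of all tested compounds plus 3 SD, cut at about 70% in these data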;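 also: 0% = DMSO with NR2E3 transfected cells and 100% = cells lacking NR2E3 construct; higher means lower luciferase signal from less NR2E3 corepressor binding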
# GalR3 antag: GalR3 antagonists in HEK293 cells, primary screen, cell-based, fluorescence readout | Galanin receptor type 3 (Homo sapiens), O60755 | HEK293 GalR3-CNG cAMP membrane potential fluorescence; galR3 body fused to GalR1 C-terminus | inhibition, % at 3 µM | 0.44% of 360,000 active | AID 651719, 2012;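 active = inhibition above the screen-wide average plus 3 SD, cut at about 13% in these data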;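 also: forskolin and galanin both at EC90 stimulate the cells; cAMP rise reported by CNG channel membrane potential dye signal; 0% = forskolin plus galanin with DMSO and 100% = forskolin alone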
# Target sequence (O60755 1-299 limits assumed): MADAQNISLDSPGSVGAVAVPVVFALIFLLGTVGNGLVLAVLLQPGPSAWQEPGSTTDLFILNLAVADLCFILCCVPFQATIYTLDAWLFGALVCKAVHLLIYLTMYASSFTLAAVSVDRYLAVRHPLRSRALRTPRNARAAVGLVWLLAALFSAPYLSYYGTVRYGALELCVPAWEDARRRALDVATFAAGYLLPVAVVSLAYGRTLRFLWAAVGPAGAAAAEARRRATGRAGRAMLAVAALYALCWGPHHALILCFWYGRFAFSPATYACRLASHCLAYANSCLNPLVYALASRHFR
# Gli-Sufu block: Gli-Sufu pathway antagonists, primary screen, luciferase luminescence, Sufu-KO-LIGHT cells, uHTS; Sufu-KO-LIGHT fibroblasts, Gli luciferase reporter luminescence; inhibition, % at 5 µM; 0.74% of 340,000 active; AID 588413, 2011;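 active = inhibition above about 55%, limit read from the data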;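 also: 0% = DMSO-treated cells and 100% = wells with medium but no cells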
# 697 NFkB inh: inhibitors of PMA/ionomycin-induced NF-kB reporter, 697 cells, primary screen, B-cell NF-kB inhibitor project, cell-based, luminescence, uHTS; 697 B-cell NF-kB luciferase reporter, 16 h; inhibition, % at 4 µM; 0.33% of 330,000 active; in the data active = inhibition above about 35%
# Gli-Sufu confirm: Gli-SUFU pathway antagonists, confirmation, single concentration, luciferase luminescence, Sufu-KO-LIGHT cells; AID 602428, 2012; shares compounds with Gli-Sufu block; inhibition, % at 5 µM; Gli luciferase reporter; 40% of 2,500 active;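 active = mean inhibition at 5 µM reaching about 45%, limit read from the data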;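 also: plate controls were DMSO-treated cells for no effect and wells lacking cells for full effect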
# Gli cytotox: cytotoxicity in Sufu-KO-LIGHT cells, confirmation, cytotoxicity control for Gli-SUFU antagonist project, cell-based, ATP luminescence, single concentration; cytotoxicity, % at 5 µM; 32% of 2,500 active; shares compounds with Gli-Sufu block;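 active = mean cytotoxicity at 5 µM above about 25%, limit read from the data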;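 also: cells exposed to compound overnight for roughly 16 to 18 hours; plate controls were DMSO wells with cells for no effect and medium without cells for full effect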
# Wnt3a counter: Wnt3a reporter signal inhibition, confirmation, counter-screen for Gli-SUFU antagonist project, Wnt-LIGHT cells, luminescence, single concentration | shares compounds with Gli-Sufu block | Wnt3a-driven luciferase reporter | inhibition, % at 6.25 µM | 20% of 2,500 active | AID 651995, 2013;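 active = mean inhibition above about 25%, limit read from the data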
# NR2E3 ag conf: NR2E3 agonist confirmation in cells, cell-based, luminescence, CHO-S two-hybrid. shares compounds with NR2E3 ag-2. CHO-S mammalian two-hybrid NR2E3-NCOR, luciferase luminescence. inhibition, % at 3.98 µM. 51% of 2,300 active. AID 624378, 2012;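 active = average inhibition above a cutoff equal to the mean inhibition of all tested compounds plus one SD, cut at about 70% in these data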;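 also: 0% = DMSO in NR2E3 cells and 100% = DMSO in cells lacking NR2E3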
# GAL4-VP16 luc: GAL4-VP16 reporter modulators, confirmation, counter-screen for NR2E3 agonist project, cell-based, luminescence, CHO-S, high throughput. shares compounds with NR2E3 ag-2. CHO-S GAL4-VP16 luciferase reporter. inhibition, % at 3.98 µM. 29% of 2,300 active. AID 624379, 2012;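 active = mean inhibition above a cutoff equal to the average over all tested compounds plus one standard deviation, cut at about 70% in these data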;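 also: luciferase from a UAS reporter driven by GAL4-VP16 transactivation; 0% = DMSO with VP16-transfected cells and 100% = DMSO with cells lacking VP16; higher means less reporter light so more repression of VP16 activity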
# GalR3 conf: GalR3 antagonist hit confirmation, cell-based, fluorescence, triplicate | 59% of 1,600 active | inhibition, % at 3 µM | AID 652245, 2013 | HEK293 GalR3 CNG cAMP biosensor, membrane potential fluorescence; galR3 fused to GalR1 carboxy tail; challenged with forskolin and galanin at EC90 | shares compounds with GalR3 antag;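 active = inhibition above the primary screen's cutoff, the mean inhibition of all screened compounds plus 3 SD, cut at about 13% in these data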;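 also: 0% = forskolin plus galanin and 100% = forskolin alone with DMSO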
# HEK-CNG parental: nonspecific cAMP agonists in parental HEK-CNG cells, counter-screen for GalR3 antagonist project, cell-based, fluorescence, high throughput. shares compounds with GalR3 antag. HEK293-CNG parental cells, cAMP membrane potential fluorescence; normalised: DMSO wells 0%, forskolin wells 100%. activation, % at 3 µM. 10% of 1,600 active. AID 652268, 2013; in the data active = activation above about 1.3%
# Starred values were filed as active, the others as inactive; x = no result given. Compounds with a hit are over-represented: about 1.8% of the library has one in this group of screens.
SMILES,NR2E3 ag-1,Jurkat NFkB inh,NR2E3 ag-2,GalR3 antag,Gli-Sufu block,697 NFkB inh,Gli-Sufu confirm,Gli cytotox,Wnt3a counter,NR2E3 ag conf,GAL4-VP16 luc,GalR3 conf,HEK-CNG parental
C=CCNc1nc2c(c(=O)n(C)c(=O)n2C)n1CCCCCC,3,48,40,41*,69*,7,75*,36*,40*,x,x,83*,0
COc1ccc(-c2noc(CCCCC(=O)N3CCN(c4cc(C)ccc4C)CC3)n2)cc1,x,x,99*,97*,68*,31,73*,28*,30*,97*,84*,105*,-1
COc1ccc(/C=C2\Sc3ccc(C(=O)N4CCN(Cc5ccccc5)CC4)cc3N(C)C2=O)cc1OC,0,33,22,60*,99*,-13,13,13,-7,x,x,106*,0
CC(C)COc1cccc(C(=O)Nc2ccc(CN3CCOCC3)cc2)c1,2,-10,4,-10,51,-21,16,12,3,x,x,x,x
Nc1ccc(N(CCO)CCO)cc1,1,13,-10,-4,-11,1,x,x,x,x,x,x,x
COc1ccccc1CNC(=O)[C@H](C)NC(=O)C1CCN(C(=O)[C@@H](N)CCSC)CC1,1,-3,-20,-6,-13,19,x,x,x,x,x,x,x
Cc1cc(Br)c(S(=O)(=O)NCc2ccncc2)cc1C,2,49,82*,101*,54,-19,52*,22,26*,70*,66,105*,0
Cc1ccc(S(=O)(=O)Nc2ccccc2C(=O)Nc2nc(-c3ccc(F)cc3)cs2)cc1,-3,8,94*,90*,77*,-25,79*,35*,78*,98*,84*,114*,-1
CC1(C)CC(N2CCCCC2)=CC(=[N+]2CCCCC2)C1,2,44,-6,47*,84*,-8,87*,46*,48*,x,x,13*,0
COc1cccc(C2CC(=O)Nc3cc(OC)c(OC)cc32)c1 (stereo not drawn),x,12,-15,-10,2,-6,x,x,x,x,x,x,x
COc1ccc(C(=O)Nc2cnn(Cc3ccc(Cl)cc3)c2)cc1OC,0,-5,63,-11,2,-12,x,x,x,63,11,x,x
FC(F)(F)c1cnc(/C=C/Nc2ccccc2Cl)c(Cl)c1,-3,6,-10,-4,26,8,x,x,x,x,x,x,x
CCC(=O)c1ccc(OCC(O)Cn2c(C)nc3ccccc32)cc1 (stereo not drawn),2,29,51,56*,51,-35,52*,23,-12,54,38,7,0
Cc1cc(C#N)c(C)c(SCc2[nH]nc3c2C(c2ccccc2)C(C#N)=C(N)O3)n1 (stereo not drawn),3,-5,14,27*,58*,3,25,16,0,x,x,12,1
COc1ccc(NS(=O)(=O)c2ccc3c(c2)OCCO3)cc1OC,2,25,100*,99*,66*,-16,60*,29*,30*,84*,73*,53*,0
COC(=O)c1c(NC(=O)Cc2ccccc2)sc2c1CCN(C(C)C)C2,-1,-26,-5,x,6,-19,x,x,x,x,x,x,x
Cc1cc(C)nc(/N=C(\N)Nc2ccc(CC(=O)OC(C)C)cc2)n1,3,42,36,86*,65*,-72,48*,38*,-4,x,x,58*,1.4*
CCN(C1CCCCC1)S(=O)(=O)c1ccc(S(=O)(=O)NCc2ccncc2)cc1,1,35,91*,16*,60*,-13,50*,31*,55*,88*,74*,49*,-1
COc1cccc(OC)c1NC(=O)Cc1nn(C)c(=O)c2ccccc12,4,-6,7,3,4,-20,x,x,x,x,x,x,x
O=C(C(=O)N1CCC(CNC(=O)C2COc3ccccc3O2)CC1)c1cc2ccccc2o1 (stereo not drawn),x,x,x,-4,x,x,x,x,x,x,x,x,x
Cc1ccc(NC(=O)CSc2ccc3c(c2)OCCO3)c(O)c1,3,15,-4,33*,73*,0,69*,43*,51*,x,x,75*,-1
CCCCn1c(NC(=O)CC)c(C#N)c2nc3ccccc3nc21,-1,-2,12,-3,6,-6,x,x,x,x,x,x,x
COc1cc(S(=O)(=O)NCc2ccncc2)ccc1Br,4,28,95*,63*,68*,-19,61*,16,30*,78*,68,90*,0

# Assay outcomes (PubChem BioAssay)
